Measurements taken from ChEMBL document CHEMBL1949664, “Epiminocyclohepta[b]indole analogs as 5-HT6 antagonists” (Bioorg Med Chem Lett, 2012).

Legend:
[1] = biological target: T1, 5-hydroxytryptamine receptor 6 (Homo sapiens, UniProt P50406); assay: Displacement of [3H]LSD from human 5-HT6 serotonin receptor by scintillation proximity assay
Liver microsomes [2] = assay: (§1) Stability in rat liver microsomes assessed as compound remaining after 1 hr; assay type: ADME, Microsome; details: microsomes, 1 h
How it was run: (§2)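 Rat liver microsomes; percent parent compound remaining after 1 h incubation.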

Caco-2 [3] = assay: (§3) Permeability from apical to basolateral side of human Caco2 cells; assay type: ADME, cell-based
How it was run: (§4)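 Caco-2 monolayers; apical-to-basolateral flux reported as ×10^-6 cm/s.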

Liver microsomes [4] = assay: (§5) Stability in human liver microsomes assessed as compound remaining after 1 hr; assay type: ADME, Microsome; details: microsomes, 1 h
How it was run: (§6)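 Human liver microsomes; percent parent compound remaining after 1 h incubation.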

[5] = biological target: T1, 5-hydroxytryptamine receptor 6; assay: Agonist activity at human 5-HT6 serotonin receptor expressed in CHO-1 cells assessed as cAMP production relative to 5-hydroxytryptamine; assay type: functional, cell-based; parameters: concentration or dose not given beside the values
Caco-2 [6] = assay: (§7) Efflux ratio of permeability from basolateral to apical side over apical to basolateral side in human Caco2 cells; assay type: ADME, cell-based
Rattus norvegicus [7] = assay: Ex vivo 5-HT6 serotonin receptor occupancy in Sprague-Dawley rat brain at 30 mg/kg after 24 hrs using [125I][…] by autoradiography; assay type: functional
How it was run: (§8)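 Sprague Dawley rats dosed at 10, 30 or 90 mg/kg, brains taken at 6 or 24 h. Caudate putamen sections incubated with [125I]SB258585 alone (total) or plus methiothepin (non-specific); β-imager read-out. Two determinations per animal, 5 animals per dose group; specific binding expressed relative to vehicle controls.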

[8] = Tmax (0 to 6 hrs) in Sprague-Dawley rat at 30 mg/kg, po; assay type: ADME, organism-based; parameters: dose 30 mg/kg, route oral; details: in vivo
Rattus norvegicus [9] = assay: Ex vivo 5-HT6 serotonin receptor occupancy in Sprague-Dawley rat brain at 90 mg/kg after 6 hrs using [125I][…] by autoradiography; assay type: functional; how it was run: as §8
Rattus norvegicus [10] = assay: Ex vivo 5-HT6 serotonin receptor occupancy in Sprague-Dawley rat brain at 10 mg/kg after 24 hrs using [125I][…] by autoradiography; assay type: functional; how it was run: as §8
[11] = AUC (0 to infinity) in Sprague-Dawley rat at 10 mg/kg, po; assay type: ADME, organism-based; parameters: time infinity, dose 10 mg/kg, route oral; details: plasma
[12] = Cmax (0 to 6 hrs) in Sprague-Dawley rat at 30 mg/kg, po; assay type: ADME, organism-based; parameters: dose 30 mg/kg, route oral; details: in vivo
Rattus norvegicus [13] = assay: Ex vivo 5-HT6 serotonin receptor occupancy in Sprague-Dawley rat brain at 90 mg/kg after 24 hrs using [125I][…] by autoradiography; assay type: functional; how it was run: as §8
Rattus norvegicus [14] = assay: Ex vivo 5-HT6 serotonin receptor occupancy in Sprague-Dawley rat brain at 10 mg/kg after 6 hrs using [125I][…] by autoradiography; assay type: functional; how it was run: as §8
[15] = Volume of distribution at steady state in Sprague-Dawley rat at 2 mg/kg, iv; assay type: ADME, organism-based; parameters: dose 2 mg/kg, route intravenous; details: in vivo, read-out: Vdss
[16] = Cmax in Sprague-Dawley rat at 10 mg/kg, po; assay type: ADME, organism-based; parameters: dose 10 mg/kg, route oral; details: in vivo
[17] = Clearance in Sprague-Dawley rat at 2 mg/kg, iv; assay type: ADME, organism-based; parameters: dose 2 mg/kg, route intravenous; details: in vivo
[18] = Tmax in Sprague-Dawley rat at 10 mg/kg, po; assay type: ADME, organism-based; parameters: dose 10 mg/kg, route oral; details: in vivo
[19] = Oral bioavailability in Sprague-Dawley rat at 10 mg/kg; assay type: ADME, organism-based; details: in vivo
[20] = Ratio of drug level in brain to plasma in Sprague-Dawley rat at 10 mg/kg, po after 6 hrs; assay type: ADME, organism-based; parameters: dose 10 mg/kg, route oral; details: read-out: BPR
[21] = Oral bioavailability in Sprague-Dawley rat at 2 mg/kg; assay type: ADME, organism-based; details: in vivo
[22] = Half life in Sprague-Dawley rat at 10 mg/kg, po; assay type: ADME, organism-based; parameters: dose 10 mg/kg, route oral; details: in vivo
Rattus norvegicus [23] = assay: Ex vivo 5-HT6 serotonin receptor occupancy in Sprague-Dawley rat brain at 30 mg/kg after 6 hrs using [125I][…] by autoradiography; assay type: functional; how it was run: as §8
Rattus norvegicus [24] = species on record: Rattus norvegicus; assay: Ex vivo 5-HT6 serotonin receptor occupancy in Sprague-Dawley rat brain after 6 hrs using [125I][…] by autoradiography; assay type: functional, organism-based; how it was run: as §8
[25] = biological target: T1, 5-hydroxytryptamine receptor 6; assay: Antagonist activity at human 5-HT6 serotonin receptor expressed in CHO-1 cells assessed as inhibition of 5-hydroxytryptamine-induced cAMP production; assay type: functional, cell-based
[26] = as §1; assay type: ADME, Microsome; details: liver microsomes, read-out: Stability; how it was run: as §2
[27] = as §3; assay type: ADME, cell-based; details: caco-2, read-out: permeability; how it was run: as §4
[28] = as §5; assay type: ADME, Microsome; details: liver microsomes, read-out: Stability; how it was run: as §6
[29] = as §7; assay type: ADME, cell-based; details: caco-2

T1 sequence (P50406 whole entry): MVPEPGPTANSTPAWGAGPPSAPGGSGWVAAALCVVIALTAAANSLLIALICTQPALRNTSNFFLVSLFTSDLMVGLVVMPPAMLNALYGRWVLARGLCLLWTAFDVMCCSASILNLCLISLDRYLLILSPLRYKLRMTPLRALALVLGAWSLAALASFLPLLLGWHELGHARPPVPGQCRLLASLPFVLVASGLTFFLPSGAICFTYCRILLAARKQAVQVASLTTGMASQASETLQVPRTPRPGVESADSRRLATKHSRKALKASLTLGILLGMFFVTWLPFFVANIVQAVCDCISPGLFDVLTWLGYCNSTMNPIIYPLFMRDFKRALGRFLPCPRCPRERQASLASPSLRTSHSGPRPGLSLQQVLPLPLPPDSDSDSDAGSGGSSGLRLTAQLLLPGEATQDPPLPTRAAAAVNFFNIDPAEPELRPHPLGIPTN

Cn1ccc(S(=O)(=O)c2ccc3c(c2)c2c(n3C)CC3CCC2N3)n1 (stereo unspecified)
Ki [1]: 1010 nM

Cn1c2c(c3cccc(S(=O)(=O)c4ccccc4)c31)C1CCC(C2)N1 (racemic)
Ki [1]: 814 nM

Cn1c2c(c3ccc(S(=O)(=O)c4ccccc4)cc31)C1CCC(C2)N1 (racemic)
Ki [1]: 131 nM

CCN1C2CCC1c1c(n(C)c3ccc(S(=O)(=O)c4ccccc4)cc13)C2 (racemic)
Ki [1]: 91 nM

O=S(=O)(c1ccccc1)c1ccc2[nH]c3c(c2c1)C1CCC(C3)N1 (racemic)
Ki [1]: 54 nM

Cn1c2c(c3cc(S(=O)(=O)c4cccc(F)c4)ccc31)C1CCC(C2)N1 (racemic)
Ki [1]: 4.1 nM

Cn1c2c(c3cc(S(=O)(=O)c4ccncc4)ccc31)C1CCC(C2)N1 (racemic)
Ki [1]: > 10000 nM

Cn1c2c(c3cc(S(=O)(=O)n4cccc4)ccc31)C1CCC(C2)N1 (racemic)
Ki [1]: 32 nM

Cn1c2c(c3cc(S(=O)(=O)c4csc5ccccc45)ccc31)C1CCC(C2)N1 (single isomer, unassigned) [listing 1 of 2 here]
Stability (Liver microsomes [2]): 80%
permeability (Caco-2 [3]): 15.7 ×10⁻⁶ cm/s
Stability (Liver microsomes [4]): 78%

Cn1c2c(c3cc(S(=O)(=O)c4csc5ccccc45)ccc31)C1CCC(C2)N1 (single isomer, unassigned) [listing 2 of 2 here]
Activity [5]: < 15%

Cn1c2c(c3cc(S(=O)(=O)c4cccc(Cl)c4)ccc31)C1CCC(C2)N1 (single isomer, unassigned; (+)) [listing 1 of 2 here]
Stability (Liver microsomes [2]): 72%
permeability (Caco-2 [3]): 8.55 ×10⁻⁶ cm/s
Stability (Liver microsomes [4]): 93%
Ratio (Caco-2 [6]): 4.4

Cn1c2c(c3cc(S(=O)(=O)c4cccc(C(F)(F)F)c4)ccc31)C1CCC(C2)N1 (single isomer, unassigned; (+)) [listing 1 of 2 here]
Activity (Rattus norvegicus [7]): 74%
Tmax [8]: 6 h
Activity (Rattus norvegicus [9]): 78%
Stability (Liver microsomes [2]): 79%
Activity (Rattus norvegicus [10]): 48%
permeability (Caco-2 [3]): 24.8 ×10⁻⁶ cm/s
AUC(0-inf) [11]: 26700 ng·h/mL
Cmax [12]: 732 ng/mL
Activity (Rattus norvegicus [13]): 84%
Activity (Rattus norvegicus [14]): 60%
Vd [15]: 4.7 L/kg
Cmax [16]: 916 ng/mL
clearance [17]: 5.7 mL/min/kg
Stability (Liver microsomes [4]): 100%
Tmax [18]: 4 h
bioavailability [19]: 91%
Kp at 6 h [20]: 1.3
bioavailability [21]: 91%
half-life [22]: 10 h
Activity (Rattus norvegicus [23]): 76%

Cn1c2c(c3cc(S(=O)(=O)n4ccc5ccccc54)ccc31)C1CCC(C2)N1 (single isomer, unassigned; (+)) [listing 1 of 2 here]
Tmax [8]: 6 h
Stability (Liver microsomes [2]): 86%
permeability (Caco-2 [3]): 12 ×10⁻⁶ cm/s
Cmax [12]: 41 ng/mL
Stability (Liver microsomes [4]): 96%

Cn1c2c(c3cc(S(=O)(=O)c4c[nH]c5ccccc45)ccc31)C1CCC(C2)N1 (single isomer, unassigned; (+)) [listing 1 of 2 here]
Stability (Liver microsomes [2]): 57%
permeability (Caco-2 [3]): 1.05 ×10⁻⁶ cm/s
Stability (Liver microsomes [4]): 86%

Cn1c2c(c3cc(S(=O)(=O)c4ccc5[nH]ccc5c4)ccc31)C1CCC(C2)N1 (single isomer, unassigned; (+)) [listing 1 of 2 here]
Stability (Liver microsomes [2]): 91%
Stability (Liver microsomes [4]): 99%

Cn1c2c(c3cc(S(=O)(=O)c4c[nH]c5ccccc45)ccc31)C1CCC(C2)N1 (single isomer, unassigned; (+)) [listing 2 of 2 here]
Activity [5]: < 15%

Cn1c2c(c3cc(S(=O)(=O)c4ccc5[nH]ccc5c4)ccc31)C1CCC(C2)N1 (single isomer, unassigned; (+)) [listing 2 of 2 here]
Activity [5]: < 15%

Cn1c2c(c3cc(S(=O)(=O)c4cccc(C(F)(F)F)c4)ccc31)C1CCC(C2)N1 (single isomer, unassigned; (+)) [listing 2 of 2 here]
Activity [5]: < 15%
Activity (Rattus norvegicus [24]): Dose-dependent effect

Cn1c2c(c3cc(S(=O)(=O)c4cccc(Cl)c4)ccc31)C1CCC(C2)N1 (single isomer, unassigned; (+)) [listing 2 of 2 here]
Activity [5]: < 15%
Kb [25]: 4 nM

Cn1c2c(c3cc(S(=O)(=O)c4ccccc4)ccc31)C1CCC(C2)N1 (single isomer, unassigned; (+))
Activity [5]: < 15%

Cn1c2c(c3cc(S(=O)(=O)n4ccc5ccccc54)ccc31)C1CCC(C2)N1 (single isomer, unassigned; (+)) [listing 2 of 2 here]
Activity [5]: < 15%

Cn1c2c(c3cc(S(=O)(=O)c4cccc(Cl)c4)ccc31)C1CCC(C2)N1 (single isomer, unassigned; (-)) [listing 1 of 2 here]
remaining at 1 h [26]: 63%
Papp A→B [27]: 7.49 ×10⁻⁶ cm/s
remaining at 1 h [28]: 76%
efflux ratio [29]: 6

Cn1c2c(c3cc(S(=O)(=O)c4cccc(C(F)(F)F)c4)ccc31)C1CCC(C2)N1 (single isomer, unassigned; (-)) [listing 1 of 2 here]
remaining at 1 h [26]: 65%
Papp A→B [27]: 16.5 ×10⁻⁶ cm/s
Stability (Liver microsomes [4]): 78%

Cn1c2c(c3cc(S(=O)(=O)n4ccc5ccccc54)ccc31)C1CCC(C2)N1 (single isomer, unassigned; (-)) [listing 1 of 2 here]
remaining at 1 h [26]: 88%
Papp A→B [27]: 15 ×10⁻⁶ cm/s
remaining at 1 h [28]: 82%

Cn1c2c(c3cc(S(=O)(=O)c4c[nH]c5ccccc45)ccc31)C1CCC(C2)N1 (single isomer, unassigned; (-)) [listing 1 of 2 here]
Stability (Liver microsomes [2]): 34%
permeability (Caco-2 [3]): 0.41 ×10⁻⁶ cm/s
remaining at 1 h [28]: 72%

Cn1c2c(c3cc(S(=O)(=O)c4ccc5[nH]ccc5c4)ccc31)C1CCC(C2)N1 (single isomer, unassigned; (-)) [listing 1 of 2 here]
remaining at 1 h [26]: 77%
Papp A→B [27]: 0.55 ×10⁻⁶ cm/s
remaining at 1 h [28]: 89%

Cn1c2c(c3cc(S(=O)(=O)c4csc5ccccc45)ccc31)C1CCC(C2)N1 (single isomer, unassigned; (-)) [listing 1 of 2 here]
remaining at 1 h [26]: 67%
permeability (Caco-2 [3]): 0.24 ×10⁻⁶ cm/s
Stability (Liver microsomes [4]): 52%

Cn1c2c(c3cc(S(=O)(=O)c4c[nH]c5ccccc45)ccc31)C1CCC(C2)N1 (single isomer, unassigned; (-)) [listing 2 of 2 here]
Activity [5]: < 15%

Cn1c2c(c3cc(S(=O)(=O)c4ccc5[nH]ccc5c4)ccc31)C1CCC(C2)N1 (single isomer, unassigned; (-)) [listing 2 of 2 here]
Activity [5]: < 15%

Cn1c2c(c3cc(S(=O)(=O)c4cccc(C(F)(F)F)c4)ccc31)C1CCC(C2)N1 (single isomer, unassigned; (-)) [listing 2 of 2 here]
Activity [5]: < 15%

Cn1c2c(c3cc(S(=O)(=O)c4cccc(Cl)c4)ccc31)C1CCC(C2)N1 (single isomer, unassigned; (-)) [listing 2 of 2 here]
Activity [5]: < 15%
Kb [25]: 3.5 nM

Cn1c2c(c3cc(S(=O)(=O)c4ccccc4)ccc31)C1CCC(C2)N1 (single isomer, unassigned; (-))
Activity [5]: < 15%

Cn1c2c(c3cc(S(=O)(=O)c4csc5ccccc45)ccc31)C1CCC(C2)N1 (single isomer, unassigned; (-)) [listing 2 of 2 here]
Activity [5]: < 15%

Cn1c2c(c3cc(S(=O)(=O)n4ccc5ccccc54)ccc31)C1CCC(C2)N1 (single isomer, unassigned; (-)) [listing 2 of 2 here]
Activity [5]: < 15%
